Consider 24 molecules from ChEMBL document CHEMBL1143374, “Solution- and solid-phase synthesis and anti-HIV activity of maslinic acid derivatives containing amino acids and peptides” (2009).

The test system of assay [1] is MT2. Kind of assay: Induction of apoptosis in HIV1 NL4-3 infected human MT2 cells administered 30 mins before viral challenge measured after 24 hrs by propidium iodide staining and flow cytometry. It counts as functional, cell-based. In a few lines: (§1)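 MT-2 cells at 10^6/mL were pretreated 30 min, then infected 24 h with VSV-pseudotyped HIV-1 luciferase virus. Phase percentages were taken; apoptosis was scored as the sub-G0/G1 (hypodiploid) fraction.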

In assay [2] the test system is Human immunodeficiency virus 1. The assay is described as follows: Antiviral activity against HIV1 NL4-3 infected human MT2 cells assessed as viral infection at 10 uM administered 30 mins before viral challenge by luciferase reporter gene activation assay relative to control. Format: functional. In a few lines: (§2)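 MT-2 cells at 10^6/mL in RPMI 1640 with 10% heat-inactivated FBS, 37 °C, 5% CO2. Cells were pretreated 30 min, then infected with VSV-pseudotyped pNL4-3.Luc.R−E− virus made in 293T cells (200 ng p24). After 20 h: PBS wash, lysis in Tris-phosphate pH 7.8 buffer, luciferase read. Value is % of untreated infected cells (100%), ±S.D.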
On the technique in general: Reporter assays use an easily measured gene product as a stand-in for the process of interest.

Assay [3] concerns Human immunodeficiency virus 1. The assay is described as follows: Antiviral activity against HIV1 NL4-3 infected human MT2 cells assessed as viral infection at 25 uM administered 30 mins before viral challenge by luciferase reporter gene activation assay relative to control. Format: functional. In a few lines:
as §2

Assay [4] deals with MT2. Kind of assay: Cell cycle arrest in HIV1 NL4-3 infected human MT2 cells assessed as accumulation at G2/M phase at 10 uM administered 30 mins before viral challenge measured after 24 hrs by propidium iodide staining and flow cytometry. Format: functional. The method in brief:
as §1

For assay [5], the system named is MT2. The assay is described as follows: Induction of apoptosis in HIV1 NL4-3 infected human MT2 cells at 10 uM administered 30 mins before viral challenge measured after 24 hrs by propidium iodide staining and flow cytometry. Format: functional. The method in brief:
as §1
Background: A flow cytometer gives signals particle by particle.

The subject of assay [6] is MT2. Kind of assay: Cell cycle arrest in HIV1 NL4-3 infected human MT2 cells assessed as accumulation at S phase at 25 uM administered 30 mins before viral challenge measured after 24 hrs by propidium iodide staining and flow cytometry. Format: functional. The method in brief: as §1
In assay [7] the test system is MT2. Kind of assay: Cell cycle arrest in HIV1 NL4-3 infected human MT2 cells assessed as accumulation at S phase at 10 uM administered 30 mins before viral challenge measured after 24 hrs by propidium iodide staining and flow cytometry. Format: functional. The method in brief:
as §1

Assay [8] concerns MT2. Kind of assay: Cell cycle arrest in HIV1 NL4-3 infected human MT2 cells assessed as accumulation at G0/G1 phase at 10 uM administered 30 mins before viral challenge measured after 24 hrs by propidium iodide staining and flow cytometry. Format: functional. The method in brief:
as §1

The test system of assay [9] is MT2. Kind of assay: Cell cycle arrest in HIV1 NL4-3 infected human MT2 cells assessed as accumulation at G2/M phase at 25 uM administered 30 mins before viral challenge measured after 24 hrs by propidium iodide staining and flow cytometry. It counts as functional. In a few lines:
as §1

Assay [10] relates to MT2. Kind of assay: Induction of apoptosis in HIV1 NL4-3 infected human MT2 cells at 25 uM administered 30 mins before viral challenge measured after 24 hrs by propidium iodide staining and flow cytometry. It counts as functional. The method in brief: as §1
In assay [11] the test system is MT2. Kind of assay: Cell cycle arrest in HIV1 NL4-3 infected human MT2 cells assessed as accumulation at G0/G1 phase at 25 uM administered 30 mins before viral challenge measured after 24 hrs by propidium iodide staining and flow cytometry. Format: functional. The method in brief:
as §1

The source made the active and inactive calls. The rule behind the calls is not given here.

For the molecule `COC(=O)CCCNC(=O)[C@]12CCC(C)(C)C[C@H]1C1=CC[C@@H]3[C@@]4(C)C[C@@H](O)[C@H](O)C(C)(C)[C@@H]4CC[C@@]3(C)[C@]1(C)CC2`, in the assay with MT2 [1], the result was Active. In addition, the figures for the Activity in [2] and in assay [3] were 32.5% and 12%, respectively.

Take `COC(=O)CCCCCCCCCCNC(=O)[C@]12CCC(C)(C)C[C@H]1C1=CC[C@@H]3[C@@]4(C)C[C@@H](O)[C@H](O)C(C)(C)[C@@H]4CC[C@@]3(C)[C@]1(C)CC2`: the Activity in [2] was 66.9%; in [3], 35.6%.

Turning to `CC(C)[C@H](NC(=O)CCCNC(=O)[C@]12CCC(C)(C)C[C@H]1C1=CC[C@@H]3[C@@]4(C)C[C@@H](O)[C@H](O)C(C)(C)[C@@H]4CC[C@@]3(C)[C@]1(C)CC2)C(=O)O`, the Activity in [2] is on record as 66.2%; in [3], 130.2%.

With `C[C@H](NC(=O)CCCCCNC(=O)[C@]12CCC(C)(C)C[C@H]1C1=CC[C@@H]3[C@@]4(C)C[C@@H](O)[C@H](O)C(C)(C)[C@@H]4CC[C@@]3(C)[C@]1(C)CC2)C(=O)O`, the Activity in assay [2] stood at 107%; in assay [3], 70.2%.

As to `CC1(C)CC[C@]2(C(=O)O)CC[C@]3(C)C(=CC[C@@H]4[C@@]5(C)C[C@@H](O)[C@H](O)C(C)(C)[C@@H]5CC[C@]43C)[C@@H]2C1` [MASLINIC ACID], the Activity is recorded as 18.4% with MT2 [4]; 13.5% with MT2 [5]; 56.3% in assay [2]; 17.7% with MT2 [6]; 20.6% with MT2 [7]; 47.9% in the assay on MT2 [8]. The Activity in the assay with MT2 [9] is recorded as 7.5%; with MT2 [10] it was 51.8%; in [3] it was 6.7%; in the assay on MT2 [11], 23.1%.

For `CC1(C)CC[C@]2(C(=O)NCCCC(=O)NCC(=O)O)CC[C@]3(C)C(=CC[C@@H]4[C@@]5(C)C[C@@H](O)[C@H](O)C(C)(C)[C@@H]5CC[C@]43C)[C@@H]2C1`, the Activity is given as 112.3% in [2] and 143.3% in assay [3].

`COC(=O)CCCCCNC(=O)[C@]12CCC(C)(C)C[C@H]1C1=CC[C@@H]3[C@@]4(C)C[C@@H](O)[C@H](O)C(C)(C)[C@@H]4CC[C@@]3(C)[C@]1(C)CC2`: the results for the Activity in [2] and in assay [3] were 69.6% and 36.8%, respectively.

As for `CC1(C)CC[C@]2(C(=O)NCCCCCC(=O)NCC(=O)O)CC[C@]3(C)C(=CC[C@@H]4[C@@]5(C)C[C@@H](O)[C@H](O)C(C)(C)[C@@H]5CC[C@]43C)[C@@H]2C1`, the Activity in [2] turned out to be 125.7%; in assay [3], 122.1%.

For the molecule `COC(=O)[C@H](C)NC(=O)[C@]12CCC(C)(C)C[C@H]1C1=CC[C@@H]3[C@@]4(C)C[C@@H](O)[C@H](O)C(C)(C)[C@@H]4CC[C@@]3(C)[C@]1(C)CC2`, the Activity was found to be 63.6% in assay [2] and 8.9% in assay [3].

`CC1(C)CC[C@]2(C(=O)NCCCCCC(=O)O)CC[C@]3(C)C(=CC[C@@H]4[C@@]5(C)C[C@@H](O)[C@H](O)C(C)(C)[C@@H]5CC[C@]43C)[C@@H]2C1`: the values for the Activity in assay [2] and in [3] were 146.4% and 79.3%, respectively.

`C[C@H](NC(=O)[C@]12CCC(C)(C)C[C@H]1C1=CC[C@@H]3[C@@]4(C)C[C@@H](O)[C@H](O)C(C)(C)[C@@H]4CC[C@@]3(C)[C@]1(C)CC2)C(=O)O`: the Activity in assay [2] is 124.2%; in assay [3], 60.9%.

On to `CC1(C)CC[C@]2(C(=O)NCCCCCCCCCCC(=O)NCC(=O)O)CC[C@]3(C)C(=CC[C@@H]4[C@@]5(C)C[C@@H](O)[C@H](O)C(C)(C)[C@@H]5CC[C@]43C)[C@@H]2C1`, for which the Activity was 85.6% in assay [2] and 49.8% in [3].

As to `CC(C)[C@H](NC(=O)CCCCCCCCCCNC(=O)[C@]12CCC(C)(C)C[C@H]1C1=CC[C@@H]3[C@@]4(C)C[C@@H](O)[C@H](O)C(C)(C)[C@@H]4CC[C@@]3(C)[C@]1(C)CC2)C(=O)O`, the Activity worked out at 21.6% in the assay with MT2 [4]; 2.1% in the assay on MT2 [5]; 44.9% in [2]; 20.5% in the assay on MT2 [6]; 21.4% in the assay with MT2 [7]; 54.6% in the assay on MT2 [8]. Also, the Activity with MT2 [9] is 15.5%; in the assay with MT2 [10], 4.6%; in [3], 21.2%; with MT2 [11], 59.2%.

As to `CC(C)[C@H](NC(=O)CCCCCNC(=O)[C@]12CCC(C)(C)C[C@H]1C1=CC[C@@H]3[C@@]4(C)C[C@@H](O)[C@H](O)C(C)(C)[C@@H]4CC[C@@]3(C)[C@]1(C)CC2)C(=O)O`, the Activity was found to be 83.8% in [2] and 96.5% in assay [3].

As for `C[C@H](NC(=O)CCCNC(=O)[C@]12CCC(C)(C)C[C@H]1C1=CC[C@@H]3[C@@]4(C)C[C@@H](O)[C@H](O)C(C)(C)[C@@H]4CC[C@@]3(C)[C@]1(C)CC2)C(=O)O`, the Activity in assay [2] was 83.7%; in assay [3], 50.1%.

As to `C[C@H](NC(=O)[C@]12CCC(C)(C)C[C@H]1C1=CC[C@@H]3[C@@]4(C)C[C@@H](O)[C@H](O)C(C)(C)[C@@H]4CC[C@@]3(C)[C@]1(C)CC2)C(=O)NCC(=O)O`, the Activity in assay [2] was determined as 134.5%; in assay [3], 184.8%.

Turning to `COC(=O)[C@@H](NC(=O)[C@]12CCC(C)(C)C[C@H]1C1=CC[C@@H]3[C@@]4(C)C[C@@H](O)[C@H](O)C(C)(C)[C@@H]4CC[C@@]3(C)[C@]1(C)CC2)C(C)C`, the Activity in assay [2] is reported as 72%; in assay [3] it was 11.1%.

Regarding `COC(=O)CNC(=O)[C@]12CCC(C)(C)C[C@H]1C1=CC[C@@H]3[C@@]4(C)C[C@@H](O)[C@H](O)C(C)(C)[C@@H]4CC[C@@]3(C)[C@]1(C)CC2`, the Activity in [2] stood at 75.5%; in [3] it was 56.3%.

For `CC1(C)CC[C@]2(C(=O)NCC(=O)O)CC[C@]3(C)C(=CC[C@@H]4[C@@]5(C)C[C@@H](O)[C@H](O)C(C)(C)[C@@H]5CC[C@]43C)[C@@H]2C1`, the Activity is 162.1% in assay [2] and 130.7% in assay [3].

Consider `CC1(C)CC[C@]2(C(=O)NCCCCCCCCCCC(=O)O)CC[C@]3(C)C(=CC[C@@H]4[C@@]5(C)C[C@@H](O)[C@H](O)C(C)(C)[C@@H]5CC[C@]43C)[C@@H]2C1`, for which the Activity is on record as 15.1% in the assay with MT2 [4]; 3.5% in the assay on MT2 [5]; 56.7% in assay [2]; 22.2% in the assay on MT2 [6]; 18.8% in the assay on MT2 [7]; 62.6% with MT2 [8]. Further, the Activity with MT2 [9] is on record as 18.9%; in the assay with MT2 [10], 5.2%; in [3] it was 21.5%; in the assay on MT2 [11], 53.7%.

With `CC(C)[C@H](NC(=O)[C@]12CCC(C)(C)C[C@H]1C1=CC[C@@H]3[C@@]4(C)C[C@@H](O)[C@H](O)C(C)(C)[C@@H]4CC[C@@]3(C)[C@]1(C)CC2)C(=O)O`, the Activity turned out to be 102.8% in assay [2] and 121.2% in assay [3].

Take `C[C@H](NC(=O)CCCCCCCCCCNC(=O)[C@]12CCC(C)(C)C[C@H]1C1=CC[C@@H]3[C@@]4(C)C[C@@H](O)[C@H](O)C(C)(C)[C@@H]4CC[C@@]3(C)[C@]1(C)CC2)C(=O)O`: the Activity is on record as 71.7% in [2] and 27.6% in assay [3].

In the case of `C[C@H](NC(=O)CCCCCNC(=O)[C@]12CCC(C)(C)C[C@H]1C1=CC[C@@H]3[C@@]4(C)C[C@@H](O)[C@H](O)C(C)(C)[C@@H]4CC[C@@]3(C)[C@]1(C)CC2)C(=O)NCC(=O)O`, the Activity turned out to be 170.2% in assay [2] and 89.6% in [3].

For the molecule `CC1(C)CC[C@]2(C(=O)NCCCC(=O)O)CC[C@]3(C)C(=CC[C@@H]4[C@@]5(C)C[C@@H](O)[C@H](O)C(C)(C)[C@@H]5CC[C@]43C)[C@@H]2C1`, the Activity came out at 126.4% in assay [2] and 93.8% in [3].
